Measurements: ChEMBL document CHEMBL1811802, “Synthesis and significant cytostatic activity of 7-hetaryl-7-deazaadenosines” (J Med Chem, 2011)
pIC50: −log10 of the molar value.

How the values were obtained:
A549 = assay: Cytostatic activity against human A549 cells after 5 days by SRB assay; assay type: functional; conditions: A549, 120 h
Outline: (§1)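 Cells seeded per line density, overnight at 37 °C; day-zero plate TCA-fixed. 5-fold serial dilutions added, 5-day incubation; TCA fixation, 0.057% SRB in 1% acetic acid 30 min, dye dissolved in 10 mM Tris pH 10.5, A500. Growth relative to day-zero and untreated; GIC50 from sigmoidal dose–response fit; mean of two independent experiments.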

NCI-H23 = assay: Cytostatic activity against human NCI-H23 cells after 5 days by SRB assay; assay type: functional; conditions: NCI-H23, 120 h; outline: as §1
PC-3 [1] = assay: Cytostatic activity against human PC3 cells after 5 days by SRB assay; assay type: functional; conditions: PC-3, 120 h; outline: as §1
HCT-116 [2] = assay: Cytostatic activity against human HCT116 cells after 5 days by SRB assay; assay type: functional; conditions: HCT-116, 120 h; outline: as §1
[3] = Cytostatic activity against human Hs578 cells after 5 days by SRB assay; assay type: functional; conditions: Hs578, 120 h; outline: as §1
BT-549 [4] = assay: Cytostatic activity against human BT549 cells after 5 days by SRB assay; assay type: functional; conditions: BT-549, 120 h; outline: as §1
MT4 = assay: Cytostatic activity against human MT4 cells after 5 days by SRB assay; assay type: functional; conditions: MT4, 120 h
HL-60 = assay: Cytotoxicity against human HL60 cells after 3 days by XTT assay; assay type: functional, cell-based; conditions: HL-60, 72 h
Outline: (§2)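 Suspension-grown cell lines, 3-day compound incubation; viability read by XTT metabolic assay; IC50 averaged from four independent experiments.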

[5] = Cytotoxicity against human HeLaS3 cells after 3 days by XTT assay; assay type: functional, cell-based; conditions: HeLa S3, 72 h; outline: as §2
CCRF-CEM = assay: Cytotoxicity against human CCRF-CEM cells after 3 days by XTT assay; assay type: functional, cell-based; conditions: 72 h; outline: as §2
Adenosine kinase = Adenosine kinase (Homo sapiens, UniProt P55263); assay: Inhibition of human ADK using [3H]-adenosine by scintillation counting
K562 [6] = assay: Cytotoxicity against human K562 cells after 3 days by MTT assay; assay type: functional, cell-based; conditions: K562, 72 h
K562 [7] = assay: Cytotoxicity against human paclitaxel resistant K562 cells after 3 days by MTT assay; assay type: functional, cell-based; conditions: K562, 72 h
BV-173 = assay: Cytotoxicity against human BV173 cells after 3 days by MTT assay; assay type: functional, cell-based; conditions: BV-173, 72 h
[8] = Cytotoxicity against human CEM-DNR-bulk cells after 3 days by MTT assay; assay type: functional, cell-based; conditions: 72 h
L1210 = assay: Cytotoxicity against mouse L1210 cells after 3 days by MTT assay; assay type: functional, cell-based; conditions: L1210, 72 h
EL4 = assay: Cytotoxicity against mouse EL4 cells after 3 days by MTT assay; assay type: functional, cell-based; conditions: EL4, 72 h
MCF7 = assay: Cytotoxicity against human MCF7 cells after 3 days by MTT assay; assay type: functional, cell-based; conditions: MCF7, 72 h
BT-549 [9] = assay: Cytotoxicity against human BT549 cells after 3 days by MTT assay; assay type: functional, cell-based; conditions: BT-549, 72 h
MDA-MB-231 = assay: Cytotoxicity against human MDA-MB-231 cells after 3 days by MTT assay; assay type: functional, cell-based; conditions: MDA-MB-231, 72 h
SK-N-AS = assay: Cytotoxicity against human SK-N-AS cells after 3 days by MTT assay; assay type: functional, cell-based; conditions: 72 h
[10] = Cytotoxicity against human U87MG cells after 3 days by MTT assay; assay type: functional, cell-based, U-87MG ATCC; conditions: U-87 MG, 72 h
C6 = assay: Cytotoxicity against rat C6 cells after 3 days by MTT assay; assay type: functional, cell-based; conditions: C6, 72 h
HT-29 = assay: Cytotoxicity against human HT-29 cells after 3 days by MTT assay; assay type: functional, cell-based; conditions: HT-29, 72 h
HCT-116 [11] = assay: Cytotoxicity against human HCT116 cells after 3 days by MTT assay; assay type: functional, cell-based; conditions: HCT-116, 72 h
CT26 = assay: Cytotoxicity against mouse CT26 cells after 3 days by MTT assay; assay type: functional, cell-based; conditions: CT26, 72 h
PC-3 [12] = assay: Cytotoxicity against human PC3 cells after 3 days by MTT assay; assay type: functional, cell-based; conditions: PC-3, 72 h
LNCaP = assay: Cytotoxicity against human LNCAP cells after 3 days by MTT assay; assay type: functional, cell-based; conditions: 72 h
MAT-Ly-Lu = assay: Cytotoxicity against rat MAT-LyLu cells after 3 days by MTT assay; assay type: functional, cell-based; conditions: 72 h
[13] = Cytotoxicity against human NCI-H146 cells after 3 days by MTT assay; assay type: functional, cell-based; conditions: NCI-H146, 72 h
[14] = Cytotoxicity against human MES-SA cells after 3 days by MTT assay; assay type: functional, cell-based; conditions: 72 h
HeLa = assay: Cytotoxicity against human HeLa cells after 3 days by MTT assay; assay type: functional, cell-based; conditions: 72 h
SK-OV-3 = assay: Cytotoxicity against human SKOV3 cells after 3 days by MTT assay; assay type: functional, cell-based; conditions: SK-OV-3, 72 h
SK-MEL-2 = assay: Cytotoxicity against human SK-MEL-2 cells after 3 days by MTT assay; assay type: functional, cell-based; conditions: SK-MEL-2, 72 h
HPAC = assay: Cytotoxicity against human HPAC cells after 3 days by MTT assay; assay type: functional, cell-based; conditions: 72 h
[15] = Cytotoxicity against mouse P388D1 cells after 3 days by MTT assay; assay type: functional, cell-based; conditions: P388D1, 72 h
BJ = assay: Cytotoxicity against human BJ cells after 3 days by MTT assay; assay type: cell-based; conditions: 72 h
[16] = Inhibition of RNA polymerase 2 in human HeLaScribe nuclear extracts after 1 hr; conditions: read-out: IC50
Outline: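 HeLaScribe nuclear extract transcription with CMV(+) template DNA, 3 mM MgCl2, 400 μM CTP/GTP/UTP, 25 μM [33P]ATP. Inhibitor preincubated 5 min at 30 °C, then 1 h at 30 °C. Products run on 6% urea–polyacrylamide gel; full-length transcript quantified; IC50 is 50% product decrease.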

DU-145 = assay: Cytostatic activity against human DU145 cells after 5 days by SRB assay; assay type: functional; conditions: DU-145, 120 h; outline: as §1

Adenosine kinase, sequence (P55263 whole entry): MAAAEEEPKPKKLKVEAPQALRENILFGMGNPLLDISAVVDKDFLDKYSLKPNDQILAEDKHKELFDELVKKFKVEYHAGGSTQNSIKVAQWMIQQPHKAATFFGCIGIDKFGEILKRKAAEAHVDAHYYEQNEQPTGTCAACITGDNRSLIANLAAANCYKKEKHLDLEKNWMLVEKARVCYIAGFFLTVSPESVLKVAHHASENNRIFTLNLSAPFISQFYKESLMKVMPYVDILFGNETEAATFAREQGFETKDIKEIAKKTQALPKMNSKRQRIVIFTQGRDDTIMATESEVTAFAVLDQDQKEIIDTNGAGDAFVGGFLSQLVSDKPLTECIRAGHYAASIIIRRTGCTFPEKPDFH

| Compound | GI50 (A549) [nM] | GI50 (NCI-H23) [nM] | GI50 (PC-3 [1]) [nM] | GI50 (HCT-116 [2]) [nM] | GI50 [3] [nM] | GI50 (BT-549 [4]) [nM] | GI50 (MT4) [nM] | pIC50 (HL-60) | pIC50 [5] | pIC50 (CCRF-CEM) | pIC50 (Adenosine kinase) | pIC50 (K562 [6]) | pIC50 (K562 [7]) | pIC50 (BV-173) | pIC50 [8] | pIC50 (L1210) | pIC50 (EL4) | pIC50 (MCF7) | pIC50 (BT-549 [9]) | pIC50 (MDA-MB-231) | further results |
| --- | --- | --- | --- | --- | --- | --- | --- | --- | --- | --- | --- | --- | --- | --- | --- | --- | --- | --- | --- | --- | --- |
| Nc1ncnc2c1c(-c1cn[nH]c1)cn2[C@@H]1O[C@H](CO)[C@@H](O)[C@H]1O | 192 | 144 | 14 | 970 | 12 | 50 | 110 | < 4.60 | 6.66 | 6.25 | 7.30 | 5.01 | 7.04 | 5.01 | 6.98 | 6.59 | < 5.00 | < 5.00 | 6.97 | < 5.00 | pIC50 (SK-N-AS): < 5.00; pIC50 [10]: < 5.00; pIC50 (C6): 6.27; pIC50 (HT-29): 6.87; pIC50 (HCT-116 [11]): < 5.00; pIC50 (CT26): 6.40; pIC50 (PC-3 [12]): < 5.00; pIC50 (LNCaP): 5.02; pIC50 (MAT-Ly-Lu): < 5.00; pIC50 [13]: < 5.00; pIC50 [14]: 5.11; pIC50 (HeLa): 6.73; pIC50 (SK-OV-3): < 5.00; pIC50 (SK-MEL-2): < 5.00; pIC50 (HPAC): 6.85; pIC50 [15]: 7.03; pIC50 (BJ): < 5.00 |
| Nc1ncnc2c1c(-c1ccsc1)cn2[C@@H]1O[C@H](COP(=O)(O)OP(=O)(O)OP(=O)(O)O)[C@@H](O)[C@H]1O | – | – | – | – | – | – | – | – | – | – | – | – | – | – | – | – | – | – | – | – | pIC50 [16]: 4.04 |
| Nc1ncnc2c1c(-c1ccsc1)cn2[C@@H]1O[C@H](CO)[C@@H](O)[C@H]1O | 16 | 73 | 1320 | 7 | 50 | 28 | 124 | 5.18 | 7.22 | 6.96 | < 5.30 | 7.17 | 7.03 | 7.54 | 6.96 | 6.70 | < 5.00 | 5.14 | 6.92 | 7.09 | GI50 (DU-145): 97 nM; pIC50 (SK-N-AS): < 5.00; pIC50 [10]: < 5.00; pIC50 (C6): 5.08; pIC50 (HT-29): 6.74; pIC50 (HCT-116 [11]): 6.71; pIC50 (CT26): 6.65; pIC50 (PC-3 [12]): < 5.00; pIC50 (LNCaP): 7.17; pIC50 (MAT-Ly-Lu): 6.28; pIC50 [13]: < 5.00; pIC50 [14]: 7.12; pIC50 (HeLa): 6.91; pIC50 (SK-OV-3): < 5.00; pIC50 (SK-MEL-2): < 5.00; pIC50 (HPAC): 6.96; pIC50 [15]: 7.12; pIC50 (BJ): < 5.00 |
| Nc1ncnc2c1c(-c1ccoc1)cn2[C@@H]1O[C@H](CO)[C@@H](O)[C@H]1O | 34 | 198 | 418 | 15 | 21 | 28 | 170 | 5.04 | 7.70 | 7.15 | < 5.30 | 6.70 | 6.83 | 7.17 | 6.44 | 6.35 | < 5.00 | 5.01 | 6.34 | 6.90 | GI50 (DU-145): 330 nM; pIC50 (SK-N-AS): < 5.00; pIC50 [10]: < 5.00; pIC50 (C6): < 5.00; pIC50 (HT-29): 6.40; pIC50 (HCT-116 [11]): 6.37; pIC50 (CT26): 5.78; pIC50 (PC-3 [12]): < 5.00; pIC50 (LNCaP): 6.95; pIC50 (MAT-Ly-Lu): 5.73; pIC50 [13]: < 5.00; pIC50 [14]: 5.88; pIC50 (HeLa): 6.46; pIC50 (SK-OV-3): < 5.00; pIC50 (SK-MEL-2): < 5.00; pIC50 (HPAC): 6.88; pIC50 [15]: 6.86; pIC50 (BJ): < 5.00 |
